Laboratory results reported in BindingDB's records for doi:10.1021/acs.jmedchem.9b01547 (University of Oxford, 2020).

Tests used:
Utrophin [1] = target: T1, Utrophin (Homo sapiens, UniProt P46939); test: Activation of human utrophin-1 in mouse mdx myoblasts by H2K-mdx utrnA-luc assay
Summary of the method: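 Firefly luciferase reporter gene assay in H2K-mdx utrnA-luc cells (mouse mdx myoblasts carrying a human muscle-specific utrophin A promoter). EC50 from non-linear regression curve fit of 2 biological replicates, 3 technical replicates each.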

Utrophin [2] = target: T1, Utrophin; test: Activation of human utrophin-1 in iDMD cells by HTRF assay
Summary of the method: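 HTRF quantification of human utrophin protein in lysates of treated iDMD cells, read at 620 and 665 nm emission; top concentration 10 μM. EC50 by non-linear regression curve fit from 2 biological replicates, each with 3 technical replicates.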

T1 sequence (P46939 whole entry): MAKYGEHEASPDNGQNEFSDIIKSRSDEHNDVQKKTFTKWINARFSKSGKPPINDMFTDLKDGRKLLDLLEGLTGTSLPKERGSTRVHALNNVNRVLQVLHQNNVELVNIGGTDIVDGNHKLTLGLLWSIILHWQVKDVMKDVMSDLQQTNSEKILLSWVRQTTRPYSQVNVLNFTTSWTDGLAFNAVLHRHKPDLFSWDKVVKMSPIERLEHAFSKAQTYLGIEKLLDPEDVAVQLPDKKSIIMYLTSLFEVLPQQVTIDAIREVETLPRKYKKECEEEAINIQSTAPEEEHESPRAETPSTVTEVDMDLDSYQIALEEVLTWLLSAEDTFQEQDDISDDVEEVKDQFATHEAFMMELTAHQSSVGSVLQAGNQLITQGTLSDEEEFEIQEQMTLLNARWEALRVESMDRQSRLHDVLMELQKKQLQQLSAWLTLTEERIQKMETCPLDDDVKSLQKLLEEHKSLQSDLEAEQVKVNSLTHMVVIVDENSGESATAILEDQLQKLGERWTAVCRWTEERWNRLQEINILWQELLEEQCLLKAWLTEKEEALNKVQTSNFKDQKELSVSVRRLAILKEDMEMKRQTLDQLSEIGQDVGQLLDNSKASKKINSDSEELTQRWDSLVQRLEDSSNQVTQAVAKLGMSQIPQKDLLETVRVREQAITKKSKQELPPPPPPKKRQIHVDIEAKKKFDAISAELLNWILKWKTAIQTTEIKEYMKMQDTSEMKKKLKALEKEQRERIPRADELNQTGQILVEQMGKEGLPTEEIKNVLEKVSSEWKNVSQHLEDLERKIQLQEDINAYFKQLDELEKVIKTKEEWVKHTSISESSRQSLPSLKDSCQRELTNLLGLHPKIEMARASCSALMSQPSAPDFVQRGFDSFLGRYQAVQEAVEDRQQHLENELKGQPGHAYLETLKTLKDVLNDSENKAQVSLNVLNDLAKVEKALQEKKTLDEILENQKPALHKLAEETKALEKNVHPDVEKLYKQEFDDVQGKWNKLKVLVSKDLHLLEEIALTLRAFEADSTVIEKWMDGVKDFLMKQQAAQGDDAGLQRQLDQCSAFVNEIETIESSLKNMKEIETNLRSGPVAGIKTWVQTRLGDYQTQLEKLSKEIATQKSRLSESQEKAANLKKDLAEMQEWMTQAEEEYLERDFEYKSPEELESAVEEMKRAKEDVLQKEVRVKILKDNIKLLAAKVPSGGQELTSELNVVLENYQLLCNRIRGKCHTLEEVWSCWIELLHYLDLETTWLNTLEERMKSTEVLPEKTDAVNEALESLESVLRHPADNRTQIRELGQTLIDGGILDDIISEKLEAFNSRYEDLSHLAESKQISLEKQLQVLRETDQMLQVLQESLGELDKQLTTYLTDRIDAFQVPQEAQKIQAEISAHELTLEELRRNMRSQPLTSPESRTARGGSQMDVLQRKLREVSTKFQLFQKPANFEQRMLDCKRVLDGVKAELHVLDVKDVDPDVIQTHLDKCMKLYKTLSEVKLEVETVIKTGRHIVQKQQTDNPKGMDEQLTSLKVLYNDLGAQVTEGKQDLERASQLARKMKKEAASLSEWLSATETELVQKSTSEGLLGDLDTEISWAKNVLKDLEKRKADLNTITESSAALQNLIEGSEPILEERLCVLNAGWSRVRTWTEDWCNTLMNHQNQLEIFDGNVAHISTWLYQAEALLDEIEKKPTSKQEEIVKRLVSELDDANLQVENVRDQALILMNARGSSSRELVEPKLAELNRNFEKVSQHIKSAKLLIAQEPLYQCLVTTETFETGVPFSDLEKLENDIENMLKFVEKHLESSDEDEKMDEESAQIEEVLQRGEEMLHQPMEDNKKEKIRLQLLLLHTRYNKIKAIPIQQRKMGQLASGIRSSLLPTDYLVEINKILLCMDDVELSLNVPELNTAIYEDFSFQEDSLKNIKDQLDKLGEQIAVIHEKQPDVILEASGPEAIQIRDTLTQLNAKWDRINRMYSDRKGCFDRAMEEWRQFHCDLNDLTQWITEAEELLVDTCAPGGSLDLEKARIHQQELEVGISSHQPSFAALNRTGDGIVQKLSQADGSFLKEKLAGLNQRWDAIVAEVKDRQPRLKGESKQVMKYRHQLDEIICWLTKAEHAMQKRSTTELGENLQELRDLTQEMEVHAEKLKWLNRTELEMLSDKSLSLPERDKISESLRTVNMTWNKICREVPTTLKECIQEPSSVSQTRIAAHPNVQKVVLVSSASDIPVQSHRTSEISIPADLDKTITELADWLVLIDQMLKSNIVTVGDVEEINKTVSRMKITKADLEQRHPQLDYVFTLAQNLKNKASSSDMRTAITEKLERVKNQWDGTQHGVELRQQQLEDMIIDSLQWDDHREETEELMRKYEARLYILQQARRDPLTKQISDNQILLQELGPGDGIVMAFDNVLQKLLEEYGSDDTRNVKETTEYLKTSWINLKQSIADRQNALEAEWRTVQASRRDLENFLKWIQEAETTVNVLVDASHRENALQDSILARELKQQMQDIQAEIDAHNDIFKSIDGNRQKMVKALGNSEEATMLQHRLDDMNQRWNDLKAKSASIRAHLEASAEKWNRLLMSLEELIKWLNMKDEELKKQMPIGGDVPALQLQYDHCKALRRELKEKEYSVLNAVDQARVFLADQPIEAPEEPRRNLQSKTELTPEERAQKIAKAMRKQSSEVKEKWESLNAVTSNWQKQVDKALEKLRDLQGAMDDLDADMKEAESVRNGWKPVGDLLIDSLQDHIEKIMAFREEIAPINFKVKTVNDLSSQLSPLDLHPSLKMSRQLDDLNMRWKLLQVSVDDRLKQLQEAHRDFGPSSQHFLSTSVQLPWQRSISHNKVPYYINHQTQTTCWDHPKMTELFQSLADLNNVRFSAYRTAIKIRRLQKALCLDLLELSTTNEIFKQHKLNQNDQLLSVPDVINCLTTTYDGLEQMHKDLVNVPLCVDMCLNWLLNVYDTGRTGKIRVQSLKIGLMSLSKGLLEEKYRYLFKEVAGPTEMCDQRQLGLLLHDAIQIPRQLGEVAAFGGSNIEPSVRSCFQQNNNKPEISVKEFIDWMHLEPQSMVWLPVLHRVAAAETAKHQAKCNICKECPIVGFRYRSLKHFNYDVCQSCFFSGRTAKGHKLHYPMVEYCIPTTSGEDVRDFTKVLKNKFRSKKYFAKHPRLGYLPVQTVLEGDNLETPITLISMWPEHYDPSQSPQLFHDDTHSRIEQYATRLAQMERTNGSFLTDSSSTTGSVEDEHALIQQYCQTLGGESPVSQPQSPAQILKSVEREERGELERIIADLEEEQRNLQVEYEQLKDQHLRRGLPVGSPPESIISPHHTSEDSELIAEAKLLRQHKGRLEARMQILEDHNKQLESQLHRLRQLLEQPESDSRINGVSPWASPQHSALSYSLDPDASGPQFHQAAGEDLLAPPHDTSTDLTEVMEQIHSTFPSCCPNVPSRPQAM

EC50 (Utrophin [1]) | EC50 (Utrophin [2]) | SMILES
370 nM | > 10000 nM | CCS(=O)(=O)c1ccc2oc(-c3ccc4c(c3)C=C[C@H](O)[C@H]4O)nc2c1
120 nM | 8350 nM | CCS(=O)(=O)c1ccc2oc(-c3ccc4c(c3)[C@@H](O)[C@H](O)C=C4)nc2c1
110 nM | 1280 nM | CCS(=O)(=O)c1ccc2oc(-c3ccc4ccccc4c3)nc2c1 [BMN 195]
